High-throughput results as filed in PubChem BioAssay.
Only some compounds are listed: those with a hit (about 2% of all), similar ones and a draw of the others.
rRNA inh HTS: reduced GFP signal of wild-type E. coli, primary screen, bacterial rRNA inhibitor project, GFP/RFP fluorescence, OD600, single point. E. coli WT GFP vs humanized-ribosome RFP mutants, 24 h; hits give low values; DMSO median 0, no signal -100. GFP signal change (wild-type ribosome), % (no concentration beside the values). actives 1.6% (n = 350,000). AID 720706, 2013;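 active = significant combined selectivity score with lowered wild-type GFP, culture density cut under 30%, mutant RFP and density less affected; inactive = any of these conditions unmet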
RAD52 anneal inh: RAD52 DNA annealing inhibitors, primary screen, biochemical, FRET, single point, set 2 | DNA repair protein RAD52 homolog (Homo sapiens), P43351 | recombinant RAD52 DNA annealing, FRET fluorescence | inhibition, % at 18.7 µM | actives 0.46% (n = 360,000);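 active = every replicate showing at least 50% inhibition; inconclusive = mean inhibition at least 50% but not in every replicate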
E-sel inducer: E-selectin induction in HUVECs, primary screen, imaging, HUVEC, immunofluorescence imaging, single point; P16581; normalized: neutral wells 0, TNF-alpha wells 100; activation, % at 7.58 µM; actives 0.37% (n = 260,000);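 active = mean E-selectin-positive cell signal at least 10% of the positive control, reached in at least 60% of replicates, without over 20% cell loss; inconclusive = no rule given, readout overlaps actives, possibly toxicity-flagged; inactive = the rest, including those meeting only one limit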
Target sequence (P16581 whole entry, looked up): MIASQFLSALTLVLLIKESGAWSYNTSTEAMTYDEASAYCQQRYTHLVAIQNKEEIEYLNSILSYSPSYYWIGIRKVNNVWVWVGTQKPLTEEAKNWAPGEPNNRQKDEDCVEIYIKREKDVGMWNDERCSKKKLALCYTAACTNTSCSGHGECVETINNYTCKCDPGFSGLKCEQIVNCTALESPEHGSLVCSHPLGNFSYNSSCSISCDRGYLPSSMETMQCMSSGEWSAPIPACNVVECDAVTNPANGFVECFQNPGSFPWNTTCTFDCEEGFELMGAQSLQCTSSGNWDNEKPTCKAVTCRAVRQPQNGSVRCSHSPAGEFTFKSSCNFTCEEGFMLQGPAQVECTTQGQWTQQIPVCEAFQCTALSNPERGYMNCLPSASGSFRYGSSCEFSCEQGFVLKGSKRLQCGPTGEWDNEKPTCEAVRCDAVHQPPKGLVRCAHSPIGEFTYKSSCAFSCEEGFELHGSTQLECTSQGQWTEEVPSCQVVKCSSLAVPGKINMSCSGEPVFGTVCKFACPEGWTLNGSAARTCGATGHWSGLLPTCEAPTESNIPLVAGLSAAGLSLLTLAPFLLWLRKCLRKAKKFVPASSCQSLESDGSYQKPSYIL
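Test system – human umbilical vein endothelial cells (HUVEC), E-selectin induction · Input – 3,000 HUVEC seeded per well · Buffer or medium – EGM-2, gelatin · Compound dosing – single-point compound dose · Detection – immunofluorescence imaging · Measure – percent E-selectin-positive cells · Controls – TNF-alpha high, DMSO low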
RAD54 branch: inhibitors of human RAD54 branch migration, primary screen, biochemical, fluorescence, single point | inhibition, % at 10.4 µM | RAD54 Holliday junction branch migration, FAM/BHQ fluorescence | actives 0.14% (n = 360,000) | DNA repair and recombination protein RAD54-like (Homo sapiens), Q92698 | AID 602329, 2012;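 active = mean normalized replicate activity at least 40 and at least half of replicates scoring 40 or more; inconclusive = only one of the two criteria met; inactive = mean below 40 and under half of replicates reaching 40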;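 also: 0% = median of neutral control wells and 100% = median of positive control wells; inhibitors cause a drop in the FAM fluorescence signal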
Xi reactivation: activators of inactive X chromosome reactivation, primary screen, imaging, XiGFP fibroblasts, GFP high-content imaging, set 2 | XiGFP mouse fibroblasts, % GFP-positive cells imaging, 3 d; cells co-treated with 5-aza-dC sensitizer; scaled so ellipticine positive control = 100% | activation, % at 7.58 µM | AID 743238, 2013 | actives 0.055% (n = 360,000);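 active = mean normalized replicate activation at least 10% and every replicate at or above 10%; inconclusive = only one of the two criteria met; inactive = mean below 10% and not all replicates reach 10%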;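 also: 0% = median of on-plate neutral control wells and 100% = ellipticine 6 µM median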
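Material: SV40-immortalized XiGFP fibroblast cells, line 68-5-11 | Buffer or medium: DMEM containing 5-aza-dC | Dosing: One concentration, pinned | Times: 3 d treatment, 15 min room-temperature fixation | Controls: Ellipticine 6 µM positive control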
PglD inh: C. jejuni PglD acetyltransferase inhibitors, primary screen, biochemical, DTNB colorimetric, single point. UDP-N-acetylbacillosamine N-acetyltransferase PglD (Campylobacter jejuni). purified PglD enzyme, DTNB colorimetric CoA detection. inhibition, % at 12.5 µM. actives 0.098% (n = 360,000); in the data active = inhibition above about 16%, passing the limit was not always enough; inconclusive = no clear call, values can overlap the other calls
Starred values were filed as active, the others as inactive; i = inactive; u = inconclusive; x = no result given.

SMILES	rRNA inh HTS	RAD52 anneal inh	E-sel inducer	RAD54 branch	Xi reactivation	PglD inh
Cc1oc2c(c(=O)c1C)C(=O)CC(c1ccccc1)C2 (stereo unspecified)	x	x	x	-4	x	-5
COCCNc1nc2cc(-c3ccsc3)sc2c(=O)n1C	5	3	0	-13	0	-5
Clc1cccc(-c2noc3ncnc(Nc4ccc5c(c4)OCO5)c23)c1	-22*	-9	0	4	0	4
Cc1ccc(NC(C)C(=O)N/N=C/c2ccc([N+](=O)[O-])s2)cc1 (stereo unspecified)	-22*	-4	16	11	0	2
CC(=O)Nc1ccc(/C(N=Nc2ccccc2)=N/N=C(N)N)cc1	-20*	0	0	x	0	x
N#Cc1c(N)nc2c(c1N)CC(=O)N2c1ccccc1-c1ccccc1	x	x	x	0	x	0
CCn1c(CCC(=O)O)nc2cc(S(=O)(=O)N3CCOCC3)ccc21	8	-14	117*	2	0	-1
CC(=O)Nc1sc(N/N=C/c2ccc(C)cc2)nc1-c1ccc(C)cc1	-1	-15	x	x	0	x
CSc1ccccc1NC(=S)N/N=C/c1cccn1Cc1ccc(F)cc1	-21*	-18	1	x	0	x
Cc1nonc1CN(C)C(=O)c1cc(COc2ccc(F)cc2Cl)on1	-17	-2	x	1	0	-3
CCCN1[C@@H]2c3ccc(-c4cccc(OC)c4)c(=O)n3C[C@H]1[C@H](CO)[C@H]2C(=O)NCC	-4	-8	-1	9	0	4
COc1ccc2c3c(n(C)c2c1)[C@H](CO)N(C(=O)CC1CC1)CC31CN(Cc2ccncc2)C1	2	x	x	x	0	x
O=C(Cc1c(Cl)cccc1Cl)Nc1cccc(S(=O)(=O)N2CCOCC2)c1	-23*	-14	5	x	0	x
Cc1ccc(S(=O)(=O)N(C)C[C@H]2Oc3ccc(NC(=O)Nc4ccccc4)cc3C(=O)N([C@H](C)CO)C[C@@H]2C)cc1	3	2	0	4	0	13
C[C@H](CO)N1C[C@H](C)[C@@H](CN(C)Cc2ccc(Oc3ccccc3)cc2)Oc2c(NS(C)(=O)=O)cccc2C1=O	3	6	x	4	0	-2
C[C@H]1CN([C@@H](C)CO)C(=O)Cc2cc(NC(=O)CCC(F)(F)F)ccc2O[C@@H]1CN(C)C(=O)Nc1ccc(C(F)(F)F)cc1	1	x	0	4	0	-1
C[C@H](CO)N1C[C@H](C)[C@H](CN(C)Cc2ccc(Cl)c(Cl)c2)Oc2ccc(NC(=O)NC3CCCCC3)cc2CC1=O	-1	-4	-1	-2	0	2
CNc1ccccc1C(C)(C)c1cc(-c2cccc(Br)c2)no1	-22	-28	84*	-9	0	6
COC(=O)[C@H]1[C@H](CO)[C@H]2Cn3c(ccc(/C=C/c4ccccc4)c3=O)[C@H]2N1C(=O)c1cnccn1	-2	0	0	-1	1	-1
Cc1ccc2c(c1)C(=O)C(=O)N2CCOc1ccccc1	-23*	-11	0	-3	2	6
O=S(=O)(c1cccs1)N1CCCCN2[C@H](C1)[C@@H](c1ccc(Br)cc1)[C@@H]2CO	-24	-45	0	-8	0	1
C[C@@H]1CCCCO[C@H](CN(C)Cc2ccncc2)[C@H](C)CN([C@@H](C)CO)C(=O)c2cc(NC(=O)Nc3ccc(C(F)(F)F)cc3)ccc2O1	3	47	0	-20	0	0
C[n+]1ccc(/C=C/c2ccc(Br)cc2)cc1	x	x	x	22	x	10
Cc1ccc(N/N=C(\C#N)C(N)=S)cc1C	-33*	-11	6	x	0	x
C[C@@H]1CCCCO[C@@H](CN(C)Cc2ccccc2)[C@@H](C)CN([C@@H](C)CO)C(=O)c2cc(NC(=O)Nc3cccc4ccccc34)ccc2O1	0	4	x	10	0	1
SMILES	rRNA inh HTS	RAD52 anneal inh	E-sel inducer	RAD54 branch	Xi reactivation	PglD inh
Cc1noc(C)c1S(=O)(=O)Nc1ccc2c(c1)CC(=O)N([C@@H](C)CO)C[C@@H](C)[C@@H](CN(C)C(=O)Nc1cccc3ccccc13)O2	-7	-6	-8	2	-1	2
O=C(CCCCCNC(=O)c1ccccc1Br)N=Nc1c(O)[nH]c2ccccc12	0	-4	88*	x	0	x
Cc1noc(C)c1NC(=O)Nc1ccc2c(c1)CC(=O)N([C@H](C)CO)C[C@H](C)[C@H](CN(C)S(=O)(=O)c1cn(C)cn1)O2	7	x	0	-3	-1	2
CC(=O)Oc1cc2oc(=O)cc(C)c2cc1Cl	-26*	0	1	9	0	-1
CCOC(=O)Nc1ccc(Oc2ccccc2)cc1	x	x	x	2	x	-11
N#Cc1c(N)nc2c(c1N)CC(=O)N2c1ccc(Cl)cc1	-31*	10	x	12	x	0
CN(C)CC#Cc1ccc([C@@H]2[C@H](CO)N3CCCCN(C(=O)Nc4cc(F)ccc4F)C[C@@H]23)cc1	0	51*	0	1	0	1
Cc1ccc(C(=O)NC(=S)Nc2ccc(CN3CCCCC3)cc2)c(C)c1	-5	-69	26*	x	0	x
C[n+]1ccc(/C=C/c2c[nH]c3ccc(F)cc23)cc1	76	i	0	-242	0	-12
CCN(CC)S(=O)(=O)c1cccc(NC(=O)COc2ccc(F)cc2Br)c1	-27*	1	-4	x	0	x
CCOC(=O)c1sc(N2C(=O)C(O)=C(C(=O)c3ccco3)C2c2ccc([N+](=O)[O-])cc2)nc1C (stereo unspecified)	-18*	-27	1	-5	0	-6
COC(=O)C1=C(C)N(Cc2ccccc2C(F)(F)F)C(=NCc2ccc3c(c2)OCO3)NC1c1ccccc1C(F)(F)F (stereo unspecified)	4	1	0	x	0	x
COc1ccc(CCN(Cc2nc3ccccc3c(=O)[nH]2)C(=O)c2ccco2)cc1	x	x	-2	-4	x	-3
C(/C=C/c1ccccc1)=N/N1CCN(c2ccccc2)CC1	x	x	x	-4	x	-5
Cc1sc2nc(CN3CCOCC3)nc(N3CCN(S(=O)(=O)c4ccccc4)CC3)c2c1C	-24*	-4	x	6	0	-2
O=[N+]([O-])c1ccc(/C=N/NC(=S)Nc2ccc(Cl)cc2Cl)s1	-19*	-15	x	0	13*	1
CCc1nnc(NS(=O)(=O)c2ccc(NC(=S)NC(=O)/C=C/c3ccccc3)cc2)s1	-37*	-15	x	x	0	x
CCN(CC(=O)NC(C)(C)C)Cc1nc2c(Br)cc(Br)cc2c(=O)[nH]1	-29*	-21	x	x	2	x
Cc1noc(C)c1NC(=O)Nc1ccc2c(c1)C(=O)N([C@H](C)CO)C[C@@H](C)[C@@H](CN(C)S(=O)(=O)c1cn(C)cn1)O2	1	4	-2	10	0	0
